Measurements of several laboratories.
Compare with care: the assays were run in different laboratories.
Target: Dual specificity tyrosine-phosphorylation-regulated kinase 2 (DYRK2, Homo sapiens, UniProt Q92630)
Residues used in one study (Q92630 1-601): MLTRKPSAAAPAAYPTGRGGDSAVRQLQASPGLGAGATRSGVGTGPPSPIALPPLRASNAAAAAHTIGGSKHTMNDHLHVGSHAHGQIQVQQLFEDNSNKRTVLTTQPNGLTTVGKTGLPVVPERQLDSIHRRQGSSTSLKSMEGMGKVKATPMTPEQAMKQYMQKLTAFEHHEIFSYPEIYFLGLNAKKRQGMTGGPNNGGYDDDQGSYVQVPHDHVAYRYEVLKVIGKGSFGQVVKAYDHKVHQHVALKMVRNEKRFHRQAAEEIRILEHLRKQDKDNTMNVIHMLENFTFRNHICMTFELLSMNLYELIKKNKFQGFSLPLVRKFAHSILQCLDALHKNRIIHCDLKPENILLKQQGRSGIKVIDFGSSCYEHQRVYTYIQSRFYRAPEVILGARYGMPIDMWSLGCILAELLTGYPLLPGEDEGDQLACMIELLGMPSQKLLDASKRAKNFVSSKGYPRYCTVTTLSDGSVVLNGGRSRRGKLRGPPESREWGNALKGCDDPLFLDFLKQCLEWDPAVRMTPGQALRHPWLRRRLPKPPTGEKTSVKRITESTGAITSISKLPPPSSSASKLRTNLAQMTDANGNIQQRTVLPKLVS

The remaining activity of `O=C(O)c1ccc2c(c1)nc(Nc1cccc(F)c1)c1ccncc12` is reported as 13% (enzyme activity; inhibitor; radiometric; 1 µM).
For `CCCCN(CCCC)C(=O)CN1C[C@@H](c2cc(OC)c3c(c2)OCO3)[C@H](C(=O)O)[C@H]1CC(C)(C)CCC`, the remaining binding was 82.9% (cell-free assay; competition with immobilised ligand; 1 µM).
The inhibition of `CNC(=O)c1cc(Oc2ccc(NC(=O)Nc3ccc(Cl)c(C(F)(F)F)c3)cc2)ccn1` is reported as -3% (enzyme activity; inhibitor; 0.3 µM).
`O=C(O)c1ccc2c(c1)nc(Nc1cccc(F)c1)c1ncncc12` gave a remaining activity of 33% (enzyme activity; inhibitor; radiometric; 1 µM).
`FC(F)(F)Oc1cccc(-c2cnc3ccc(-c4ccncc4)nn23)c1` has an activity vs control of 52% (enzyme activity; inhibitor; radiometric; 1 µM).
`O=C(O)c1ccc2c(c1)nc(NCc1ccccc1)c1ccncc12` gave a remaining activity of 27% (enzyme activity; inhibitor; radiometric; 1 µM).
`O=C(O)[C@H]1[C@H](Cn2nnc3ccccc3c2=O)CC[C@@H]1C(=O)c1ccc(OCCC2CCOCC2)cc1` has a remaining binding of 93% (cell-free assay; competition with immobilised ligand; 1 µM).
`COc1ccc(COc2ccc(Cc3cnc(N)nc3N)cc2OC)cc1` has a remaining signal of 105% (cell-free assay; 0.5 µM).
`Cc1ccc(Nc2nccc(N(C)c3ccc4c(C)n(C)nc4c3)n2)cc1S(N)(=O)=O` has an inhibition of -8% (enzyme activity; inhibitor; 0.3 µM).
For `NS(=O)(=O)c1cc(NC(=O)Cc2ccccc2)ccc1Oc1cccc(Cl)c1`, the remaining binding was 100% (cell-free assay; competition with immobilised ligand; 1 µM).
The activity vs control of `Cc1cc(NC(=O)c2cccc3cc(-c4cccc5[nH]nc(N)c45)ccc23)ccc1F` is reported as 98% (enzyme activity; inhibitor; 0.1 µM).
The remaining signal of `C[S+]([O-])c1ccc(-c2nc(-c3ccncc3)c(-c3ccc(F)cc3)[nH]2)cc1` (stereo not shown) is reported as 98.7% (cell-free assay; 0.5 µM).
`O=C(O)c1ccc2c(c1)nc(Nc1ccccc1)c1ncncc12` has a remaining activity of 54% (enzyme activity; inhibitor; radiometric; 1 µM).
`CN1CC(Oc2cnc(C#N)cc2-c2ccn3nc(NC(=O)C4CC4)cc3c2)C1` has an inhibition of 3% (enzyme activity; inhibitor; 1 µM).
With `COc1cc(/C=C/C(=O)CC(=O)/C=C/c2ccc(O)c(OC)c2)ccc1O` the activity vs control was 5% (enzyme activity; inhibitor; 1 µM).
`CCN(CC)CCNC(=O)c1c(C)[nH]c(/C=C2\C(=O)Nc3ccc(F)cc32)c1C` has an inhibition of 36% (enzyme activity; inhibitor; 10 µM).
`O=C(O)c1ccc2c(c1)nc(NCc1ccccc1)c1ncncc12` gave a remaining activity of 37% (enzyme activity; inhibitor; radiometric; 1 µM).
With `Cc1c[nH]c2nccc(Oc3c(F)cc(Nc4cc(Cl)nc(N)n4)cc3F)c12` the remaining binding was 100% (cell-free assay; competition with immobilised ligand; 0.1 µM).
With `O=C(O)c1ccc2c(c1)nc(NCCc1cccc(F)c1)c1ncncc12` the remaining activity was 52% (enzyme activity; inhibitor; radiometric; 1 µM).
The remaining binding of `Cc1nc(Cc2cccc(C(F)(F)F)c2)sc1-c1ccc(C(N)=O)nc1` is reported as 90% (cell-free assay; competition with immobilised ligand; 1 µM).
`O=C1NC(=O)c2cc(Nc3ccc(F)cc3)c(Nc3ccc(F)cc3)cc21` gave a remaining signal of 89.1% (cell-free assay; 0.5 µM).
With `Cn1cncc1C1=CN(c2ncnc3[nH]cnc23)CCS1` the inhibition was 91.2% (enzyme activity; inhibitor; radiometric; 2 µM).
With `O=C(N1CCS(=O)(=O)CC1)N1C[C@H](c2ccc(OC(F)(F)F)cc2)C[C@H](c2nc(C3CC3)no2)C1` the remaining binding was 100% (cell-free assay; competition with immobilised ligand; 1 µM).
`O=C(O)c1ccc2c(c1)nc(NCCc1cccc(Cl)c1)c1ccncc12` has a remaining activity of 29% (enzyme activity; inhibitor; radiometric; 1 µM).
`Cc1cc(C)c(-n2ccn3nc(-c4cccnc4)cc23)cc1NC(=O)c1cc(C#N)cc(S(F)(F)(F)(F)F)c1` gave a remaining binding of 82.5% (cell-free assay; competition with immobilised ligand; 0.1 µM).
For `Cc1ccc(NC(=O)c2ccc(C)c(C(F)(F)F)c2)cc1C#Cc1nn(C2CCC(O)CC2)c2ncnc(N)c12` (stereo not shown), the remaining signal was 107% (cell-free assay; 10 µM).
The remaining activity of `N#Cc1cccc(Nc2nc3cc(C(=O)O)ccc3c3cncnc23)c1` is reported as 55% (enzyme activity; inhibitor; radiometric; 1 µM).
`O=C(Nc1cccnn1)N1CC(C/C=C/c2cncc(Oc3ccc(C(F)(F)F)cn3)n2)C1` gave a remaining binding of 81% (cell-free assay; competition with immobilised ligand; 1 µM).
